Data on four compounds can be found in article PMC11607387 (Nature Communications, 2024).

A short description of data set [1]: DLS size, PDI and zeta potential of nanoparticles. The class given is physicochemical. The note with it: without dBET6.
In data set [2] the test system is BALB/c nude mice bearing primary tumors of breast cancer. Kind of data set: Biodistribution after intravenous injection. It is filed as in vivo. The note with it: 24 h post intravenous injection, ex vivo. Summed up: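 Tumour-bearing BALB/c nude mice, tumours about 200 mm3 roughly 14 days after cell injection, randomised into four groups (n = 4). Ce6-labelled formulations were given intravenously and imaged on IVIS at 1, 2, 4, 8, 12 and 24 h. At 24 h animals were sacrificed; tumours and major organs were imaged ex vivo, fluorescence semi-quantified, then fixed and frozen-sectioned for imaging.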

Data set [3] relates to 4T1 cells. In words: Wound healing assay. It is filed as cell-based, murine. As to conditions: 24 h, cell motility = 1 - wound area at 24 h/wound area at 0 h. In outline: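 4T1 monolayers in 12-well plates at 80% confluency were scratched with a 10 μL tip and washed three times with cold PBS, then treated with formulations. Laser groups were irradiated after 4 h. At 24 h, cells were fixed, stained with 0.1% crystal violet, and the scratched area imaged by inverted microscope.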

The next data set deals with RAW264.7 cells. Kind of data set: MTT cytotoxicity on RAW264.7 cells. The class given is cell-based. The note with it: for cytotoxicity in RAW 264.7 cells: without laser. In outline:
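RAW264.7 cells seeded at 5 × 10^3/well, grown 24 h, then exposed to preparations across a concentration series. After 4 h, only the laser groups were irradiated (650 nm); all cells were incubated a further 20 h, and viability was read by MTT.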

The next data set deals with T1, human MMP-2 (Homo sapiens, UniProt P08253).
T1 sequence (P08253 110-660): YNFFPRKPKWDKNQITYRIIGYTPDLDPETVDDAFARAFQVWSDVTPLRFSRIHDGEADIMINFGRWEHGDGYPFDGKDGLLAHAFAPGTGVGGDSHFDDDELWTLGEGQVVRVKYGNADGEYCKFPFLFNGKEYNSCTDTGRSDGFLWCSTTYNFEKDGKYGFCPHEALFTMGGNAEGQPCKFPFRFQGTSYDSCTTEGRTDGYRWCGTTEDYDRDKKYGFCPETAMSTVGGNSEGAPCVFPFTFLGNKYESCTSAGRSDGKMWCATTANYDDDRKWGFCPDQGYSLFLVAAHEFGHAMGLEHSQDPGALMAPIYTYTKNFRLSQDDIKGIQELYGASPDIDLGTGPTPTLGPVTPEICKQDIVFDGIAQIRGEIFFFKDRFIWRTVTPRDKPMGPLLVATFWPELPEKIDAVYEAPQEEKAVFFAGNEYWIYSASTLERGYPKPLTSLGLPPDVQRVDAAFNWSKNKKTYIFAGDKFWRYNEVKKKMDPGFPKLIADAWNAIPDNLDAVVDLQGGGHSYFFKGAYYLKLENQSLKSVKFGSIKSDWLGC
Kind of data set: MMP-2 responsiveness. The class given is biochemical. The note with it: human MMP-2, 4 and 24 h, 37 °C, MALDI-TOF-MS.

The subject of data set [4] is mice bearing 4T1-Luc brain-metastatic tumor. In words: Brain accumulation in brain-metastasis model. As to conditions: ex vivo, 8 h post intravenous injection. In outline:
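Brain-metastasis model: 4T1-Luc cells (5 × 10^3) implanted stereotactically into right hippocampus. After 10 days, grouped by bioluminescence intensity (n = 4). Formulations given intravenously; IVIS fluorescence imaging at 1, 2, 4 and 8 h. At 8 h, mice sacrificed; brains and major organs imaged ex vivo for fluorescence.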

In data set [5] the test system is 4T1 cells. In words: Cellular uptake by flow cytometry and fluorescence microscopy. It is filed as cell-based, murine. The note with it: flow cytometry, Ce6 5 μg/mL. In outline:
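4T1 cells (1 × 10^5/well) grown to 80% confluency, exposed to formulations in serum-free 1640 medium at equal Ce6 (5 μg/mL) for 1, 4 or 12 h, then analysed by flow cytometry (n = 3). For microscopy, cells (2 × 10^5/well) on coverslips grown 36 h to 60% confluency, treated likewise, washed with cold PBS, fixed, DAPI-stained (1 μg/ml, 5 min) and imaged.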
A general note: In flow cytometry, cells or beads pass a laser one at a time.

The subject of data set [6] is BALB/c nude mice bearing breast cancer. In words: Tumor retention after intra-tumoral injection. The class given is in vivo. The note with it: 48 h post intra-tumoral injection, ex vivo. Summed up:
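Breast-tumour-bearing BALB/c nude mice received formulations intratumorally. IVIS fluorescence imaging at 5 min and 4, 8, 12, 24, 36 and 48 h post-injection. Tumours and major organs were imaged ex vivo, then fixed, dehydrated and frozen-sectioned for fluorescence imaging.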

As for Ce6-FFRFKGPLGLAGC-PEG-DSPE [CFMPD], in data set [1], the “size of self-assembled nanoparticles” value was “around 90 nm”. For the same compound, in data set [2], the “tumor fluorescent signal, fold higher than CFPD” value was 1.22 fold and the “tumor fluorescent signal, fold higher than CPD” value is on record as 1.71 fold. In addition, in the data set on 4T1 cells [3], the “cell mobility (wound healing)” value is given as 37.0%. Also, the “cytotoxicity in RAW 264.7 cells” value with RAW264.7 cells is reported as “negligible cytotoxicity”. For the same compound, the “molecular mass change after incubation with MMP-2” value at human MMP-2 is reported as “distinct new peaks belonging to the post-enzymatic fragmentation”. In addition, in data set [4], the “brain fluorescence, fold stronger than CFPD” value is listed as 1.46 fold; the “brain fluorescence, fold stronger than CPD” value is 2.04 fold; the “brain fluorescence, fold stronger than Ce6” value is listed as 2.43 fold. The “fluorescence signal relative to free Ce6 (cellular uptake)” value (from here on “fluorescence signal relative to free Ce6”) in the data set on 4T1 cells [5] (1 h) is recorded as 6.53 fold. In the data set with 4T1 cells [5] (4 h), the “fluorescence signal relative to free Ce6” value was found to be 4.13 fold. The “fluorescence signal relative to free Ce6” value in the data set with 4T1 cells [5] (12 h) was found to be 3.64 fold. Also, the “tumor fluorescence intensity, fold stronger than CFPD” value in data set [6] worked out at 1.72 fold.

In the case of Ce6-FFRFKGPGLLAGC-PEG-DSPE [CFPD], the “size of self-assembled nanoparticles” value in data set [1] was “around 90 nm”. Also, the “cytotoxicity in RAW 264.7 cells” value in the data set on RAW264.7 cells is “negligible cytotoxicity”. For the same compound, at human MMP-2, the “molecular mass change after incubation with MMP-2” value is on record as “no significant change in molecular mass”. The results for the “fluorescence signal relative to free Ce6” value in the data set on 4T1 cells [5] (1 h), with 4T1 cells [5] (4 h) and in the data set on 4T1 cells [5] (12 h) were 5.71 fold, 3.73 fold and 3.10 fold, respectively.

In the case of Ce6-PEG3400-DSPE [CPD], the “size of self-assembled nanoparticles” value in data set [1] is “around 90 nm”. For the same compound, in the data set on RAW264.7 cells, the “cytotoxicity in RAW 264.7 cells” value is listed as “negligible cytotoxicity”.

For `Cc1sc2c(c1C)C(c1ccc(Cl)cc1)=N[C@@H](CC(=O)NCCCCCCCCNC(=O)COc1cccc3c1C(=O)N(C1CCC(=O)NC1=O)C3=O)c1nnc(C)n1-2` (stereo partly shown) [dBET6, reference compound], the “influence on cell viability of RAW264.7 cells” value with RAW264.7 cells (dBET6 0.25 μg/mL) is “no influence on cell viability”.
